Reference: ChEMBL document CHEMBL3352626, “Synthesis and biological evaluation of novel oxindole-based RTK inhibitors as anti-cancer agents” (Bioorg Med Chem, 2014)

Assays:
NCI-H1975 = experiment: Antiproliferative activity against human NCI-H1975 cells at 10 uM after 72 hrs by MTS assay; type: functional
Method in brief: (§1)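 Single-concentration screen. Cells at 4 × 10^4 cells/ml, seeded and incubated overnight, then given 10 µM compound in DMSO for 72 h (37 °C, 5% CO2), with DMSO-only controls. MTS added for 4 h and A490 read. Percent inhibition = (1 − OD490 treated/OD490 control) × 100, from triplicate experiments.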

A549 = experiment: Antiproliferative activity against human A549 cells at 10 uM after 72 hrs by MTS assay; type: functional
U-251 = experiment: Antiproliferative activity against human U251 cells at 10 uM after 72 hrs by MTS assay; type: functional; method in brief: as §1
[1] = Antiproliferative activity against human SGC7901 cells at 10 uM after 72 hrs by MTS assay; type: functional, SGC-7901
[2] = Antiproliferative activity against human Bel7402 cells at 10 uM after 72 hrs by MTS assay; type: functional, Bel-7402
[3] = Antiproliferative activity against human HCC827 cells at 10 uM after 72 hrs by MTS assay; type: functional
[4] = Antiproliferative activity against human H460 cells at 10 uM after 72 hrs by MTS assay; type: functional, NCI-H460
[5] = Antiproliferative activity against human PM8910 cells at 10 uM after 72 hrs by MTS assay; type: functional
[6] = Antiproliferative activity against human SKBR3 cells at 10 uM after 72 hrs by MTS assay; type: functional, SK-BR-3; method in brief: as §1

Row | SMILES | Activity (NCI-H1975) [%] | Activity (A549) [%] | Activity (U-251) [%] | Activity [1] [%] | Activity [2] [%] | Activity [3] [%] | Activity [4] [%] | Activity [5] [%] | Activity [6] [%]
1 | O=C1Nc2ccc(Cl)cc2/C1=C/c1c[nH]c2ncccc12 | 48.72 | 34.13 | 5.49 | 31.4 | 34.51 | 25.9 | 48.99 | 29.28 | 10.07
2 | CCOC(=O)c1ccc(/N=C2\C(=O)Nc3ccc(Cl)cc32)c(Nc2cc(OC)cc(OC)c2)c1 | 65.83 | 32.9 | 7.98 | 64.74 | 28.63 | 41.43 | 57.08 | 42.24 | 41.17
3 | O=C1Nc2ncccc2/C1=C/c1ccc(N2CCN(C(=O)CCCl)CC2)cc1 | 17.66 | 5.2 | -2.81 | 5.55 | 12.01 | 13.18 | 7.98 | 14.97 | 10.56
4 | O=C1Nc2ccc(Cl)cc2/C1=N/c1ccc2[nH]ccc2c1 | 21.92 | -10.32 | 26.95 | 12.49 | 13.44 | 20.17 | 9.99 | 10.94 | 11.83
5 | O=CN1CCN(c2ccc(/C=C3\C(=O)Nc4ncccc43)cc2)CC1 | 23.51 | 0.14 | -12.2 | 9.66 | 15.45 | 14.61 | 13.68 | 10.13 | 7.8
6 | O=C1Nc2ccccc2/C1=C/c1ccc(N2CCOCC2)cc1 | 28.96 | 37.09 | 1.92 | 17.89 | 23.53 | 34.26 | 26.56 | 14.19 | 11.93
7 | O=C1Nc2ncccc2/C1=C/c1ccccc1C(F)(F)F | 31.12 | 11.09 | -5.87 | 13.97 | 7.05 | 1.3 | 16.53 | 29.66 | 5.96
8 | O=C1Nc2ccc(Cl)cc2/C1=N/NC(=O)c1ccc(N2CCOCC2)c([N+](=O)[O-])c1 | 17.93 | 7.93 | -8.37 | 0.54 | 0.27 | 3.85 | 7.06 | 8.98 | 11.88
9 | O=C1Nc2ncccc2/C1=C/c1ncc[nH]1 | 22.81 | 6.76 | -2.99 | 12.69 | 3.18 | -5.39 | 13.74 | 0.71 | -0.35
10 | O=C1Nc2ncccc2/C1=C/c1c[nH]c2ccc(Br)cc12 | 71.46 | 29.66 | 5.06 | 32.51 | 42.22 | 39.64 | 39.48 | 40.59 | 27.26
11 | O=C1Nc2ccccc2/C1=C/c1ccc(N2CCN(C(=O)c3ccccc3)CC2)cc1 | 42.39 | 23.47 | 11.33 | 23.7 | 30.87 | 53.47 | 35.67 | 40.43 | 27.26
12 | COc1cc(OC)c(/C=C2\C(=O)Nc3ncccc32)c(OC)c1 | 66.49 | 39.96 | 7.46 | 35.63 | 40.41 | 17.03 | 53.98 | 41.21 | 2.1
13 | O=C1Nc2ccc(Cl)cc2/C1=N/c1ccc2cc[nH]c2c1 | 47.6 | 10.2 | -5.47 | -0.27 | 5.59 | 24.95 | 17.08 | 11.93 | 14.03
14 | O=C1Nc2ccc(Cl)cc2/C1=N/c1ccc2ncccc2c1 | 48.22 | 33.82 | -1.16 | 11.48 | 0.92 | 36.53 | 24.3 | 17.04 | 24.97
15 | O=C1Nc2ncccc2/C1=C/c1c[nH]c2ccccc12 | 13.11 | 5.4 | 0.83 | 24.68 | 18.98 | 7.27 | 7.2 | 3.22 | 2.64
16 | C=CC(=O)N1CCN(c2ccc(/C=C3\C(=O)Nc4ncccc43)cc2)CC1 | 35.6 | 25.1 | 12.58 | 6.35 | 12.29 | 22.4 | 7.69 | 19.94 | 13.65
17 | O=C1Nc2ccc(Cl)cc2/C1=N/c1ccc2nc(S)[nH]c2c1 | 26.56 | 11.87 | -4.89 | 4.79 | 10.23 | 19.19 | 5.31 | 10.36 | 8.27
18 | O=CN1CCN(c2ccc(/C=C3\C(=O)Nc4ccccc43)cc2)CC1 | 27.15 | 25.54 | 2.24 | 16.5 | 25.97 | 26.61 | 32.06 | 27.47 | 7.42
19 | Nc1nc(N2CCOCC2)ccc1/N=C1\C(=O)Nc2ccc(Cl)cc21 | 56.34 | 34.07 | -0.07 | 18.63 | 18.8 | 33.66 | 37.48 | 26.03 | 17.97
20 | O=C1Nc2ncccc2/C1=C/c1ccc(N2CCN(C(=O)c3ccccc3)CC2)cc1 | 35.62 | 10.59 | 3.44 | 15.99 | 17.58 | 21.77 | 17.24 | 13.74 | 9.07
21 | Cc1cc2cc(/N=C3\C(=O)Nc4ccc(Cl)cc43)ccc2[nH]1 | 26.35 | 7.35 | 7.94 | 7.05 | 6.73 | 23.12 | 8.51 | 12.97 | 9.84
22 | CCn1c2ccccc2c2cc(/N=C3/C(=O)Nc4ccc(Cl)cc43)ccc21 | 59.78 | 26.46 | 8.03 | 15.22 | 16.52 | 37.81 | 30.28 | 24.55 | 20.02
23 | CCOC(=O)c1ccc(/N=C2\C(=O)Nc3ccc(Cl)cc32)c(N2CCOCC2)n1 | 34.78 | 24.53 | 7.69 | 2.89 | 8.58 | 18.58 | 14.19 | 21.97 | 14.58
24 | Cn1cc(/C=C2/C(=O)Nc3ncccc32)c2ccccc21 | 38.04 | 11.36 | -0.65 | 22.39 | 24.47 | 37.21 | 19.17 | 22.23 | 8.29
25 | O=C1Nc2ncccc2/C1=C/c1ccc(N2CCOCC2)cc1 | 9.21 | 12.18 | -3.95 | 21.38 | 9.16 | 10.19 | 32.46 | -1.48 | 2.52
26 | O=C1Nc2ccc(Cl)cc2/C1=N/NC(=O)c1ccco1 | 27.45 | 11.52 | 12.52 | 10.02 | 12.57 | 7.22 | 17.15 | 15.69 | 23.68
